Values joined by “and” are separate entries in the source; they are usually repeats but may differ in a detail not shown here. Equal entries are not always repeated.

In experiment [1] the test system is P388. Nature of the experiment: In vivo antitumor activity was determined against P 388 leukemia cells implanted (ip) in BDF1 mice at a dose of 50 mg/kg. It is filed as functional, Mus musculus. In short, it runs like this:
(§1)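 Groups of eight BDF1 mice received 10⁶ P388 cells ip on day 0. Control groups of 18 mice received saline. Read-out is T/C (%). T/C ≤85% is scored toxic and ≥125% significant activity. Some doses were repeated in an independent multidose assay.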

The test system of experiment [2] is P388. Description: In vivo antitumor activity was determined against P 388 leukemia cells implanted (ip) in BDF1 mice at a dose of 25 mg/kg. The format is functional, Mus musculus. In short, it runs like this: as §1
The subject of experiment [3] is HeLa. Description: In vitro cytotoxic activity against HeLaS3 cells in tissue culture was determined. The format is functional, cell-based. To be noted: Homo sapiens. In short, it runs like this: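 HeLa S3 cells grown in tissue culture. Read-out is the concentration giving 50% inhibition. Significant cytotoxicity is defined as 50% inhibition at <1 µg/mL. Values are the mean of three independent experiments.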

In experiment [4] the test system is P388. Description: In vivo antitumor activity was determined against P 388 leukemia cells implanted (ip) in BDF1 mice at a dose of 100 mg/kg. The format is functional, Mus musculus. The method, boiled down: as §1
The subject of experiment [5] is P388. Description: In vivo antitumor activity was determined against P 388 leukemia cells implanted (ip) in BDF1 mice at a dose of 30 mg/kg. It is filed as functional, Mus musculus. The method, boiled down:
as §1

The subject of experiment [6] is P388. Nature of the experiment: In vivo antitumor activity was determined against P 388 leukemia cells implanted (ip) in BDF1 mice at a dose of 90 mg/kg. The format is functional, Mus musculus. In short, it runs like this:
as §1

In experiment [7] the test system is P388. Description: In vivo antitumor activity was determined against P 388 leukemia cells implanted (ip) in BDF1 mice at a dose of 150 mg/kg. The format is functional, Mus musculus. In short, it runs like this:
as §1

The subject of experiment [8] is P388. Nature of the experiment: In vivo antitumor activity was determined against P 388 leukemia cells implanted (ip) in BDF1 mice a dose of 75 mg/kg. The format is functional, Mus musculus. The method, boiled down: as §1
Experiment [9] deals with P388. Nature of the experiment: In vivo antitumor activity was determined against P 388 leukemia cells implanted (ip) in BDF1 mice at a dose of 60 mg/kg. It is filed as functional, Mus musculus. The method, boiled down: as §1
For experiment [10], the system named is P388. Description: In vivo antitumor activity was determined against P 388 leukemia cells implanted (ip) in BDF1 mice at a dose of 75. The format is functional, Mus musculus. The method, boiled down: as §1
Experiment [11] concerns P388. Description: In vivo antitumor activity was determined against P 388 leukemia cells implanted (ip) in BDF1 mice at a dose of 75 mg/kg. It is filed as functional, Mus musculus. In short, it runs like this: as §1
The test system of experiment [12] is P388. Description: In vivo antitumor activity was determined against P 388 leukemia cells implanted (ip) in BDF1 mice at a dose of 175 mg/kg. The format is functional, Mus musculus. In short, it runs like this:
as §1

The T/C is the result in the treated group divided by that in the control group, in per cent. As usually defined, the IC50 is the concentration needed to halve the response being measured. A lower IC50 goes with greater potency. With `CN(C)CCNc1ccc([N+](=O)[O-])c2nc3ccccc3c(O)c12.Cl`, the T/C in experiment [1] was 185%; in experiment [2] (25 mg/kg), 160% and 166%. In addition, the IC50 in experiment [3] came out at 0.15 µg/mL.

`CC(=O)Nc1ccc(NCCCN(C)C)c2c(O)c3ccccc3nc12.Cl.Cl`: in experiment [3], the IC50 was greater than 5 µg/mL.

The compound `CN(C)CCCCCNc1ccc2ncn3c4ccccc4c(=O)c1c23.Cl.Cl` had a T/C in experiment [4] of 110%. In experiment [3], this compound displayed an IC50 of 0.5 µg/mL.

In turn, `CN(C)CCCNc1ccc2nc(-c3ccccc3)n3c4ccccc4c(=O)c1c23.Cl.Cl` displayed an IC50 in [3] of 0.28 µg/mL. The T/C in [5] is on record as 110%.

`CCc1nc2ccc(NCCCN(C)C)c3c(=O)c4ccccc4n1c23.Cl.Cl`: the IC50 in experiment [3] is 0.25 µg/mL. The compound further yielded a T/C in [6] of 130%.

In [4], `CN(C)CCNc1ccc(N)c2nc3ccccc3c(O)c12.Cl.Cl` displayed a T/C of less than 85%. In experiment [3], this compound displayed an IC50 of 2.93 µg/mL.

Turning to `CN(C)CCCNc1ccc(N)c2nc3ccccc3c(O)c12.Cl.Cl`, the T/C in experiment [2] is less than 85%. This compound also registered a half-inhibitory concentration (IC50) in experiment [3] of 0.25 µg/mL.

On to `CN(C)CCCCCNc1ccc(N)c2nc3ccccc3c(O)c12.Cl.Cl`, for which the IC50 in experiment [3] was 1.05 µg/mL.

Compound `Cc1nc2ccc(NCCCN(C)C)c3c(=O)c4ccccc4n1c23.Cl.Cl` gave a T/C in [7] of 122%. Besides, in experiment [3], the IC50 came out at 0.11 µg/mL.

In experiment [3], `CC(=O)Nc1ccc(NCCN(C)C)c2c(O)c3ccccc3nc12.Cl.Cl` displayed an IC50 greater than 5 µg/mL. For the same compound, the T/C in experiment [8] is listed as 137%.

For the compound `CN(C)CCNc1ccc2nc(-c3ccccc3)n3c4ccccc4c(=O)c1c23.Cl.Cl`, the T/C in experiment [1] is listed as 150%. The compound further displayed an IC50 in experiment [3] of 0.43 µg/mL.

Consider `CN(C)CCCCCNc1ccc([N+](=O)[O-])c2nc3ccccc3c(O)c12.Cl`, for which the IC50 in [3] was 0.13 µg/mL. For the same compound, in [9], the T/C was determined as 144%.

Turning to `CN(C)CCCNc1ccc([N+](=O)[O-])c2nc3ccccc3c(O)c12.Cl`, the figures for the T/C in experiment [4] and in experiment [10] were 189% and 190%, respectively. In experiment [3], this compound displayed an IC50 of 0.04 µg/mL.

For `CC(C)c1nc2ccc(NCCN(C)C)c3c(=O)c4ccccc4n1c23.Cl.Cl`, in experiment [7], the T/C worked out at 166%. The compound also registered an IC50 in experiment [3] of 0.37 µg/mL.

As for `CCCCCCCCc1nc2ccc(NCCN(C)C)c3c(=O)c4ccccc4n1c23.Cl.Cl`, in experiment [11], the T/C is on record as less than 85%. Also, in [3], half-maximal inhibition (IC50) was put at 0.2 µg/mL.

On to `CCCc1nc2ccc(NCCN(C)C)c3c(=O)c4ccccc4n1c23.Cl.Cl`, for which, in experiment [12], the T/C was 211% and 233%. The compound further yielded an IC50 in experiment [3] of 0.2 µg/mL.

For `Cc1nc2ccc(NCCN(C)C)c3c(=O)c4ccccc4n1c23.Cl.Cl`, the T/C in experiment [1] (50 mg/kg) is 190% and 230%. In experiment [3], the IC50 came out at 0.05 µg/mL.

Take `CN(C)CCNc1ccc2ncn3c4ccccc4c(=O)c1c23.Cl.Cl`: the T/C in experiment [2] (25 mg/kg) was 180% and 188%. This compound also gave an IC50 in experiment [3] of 0.06 µg/mL.

In [4], `CCc1nc2ccc(NCCN(C)C)c3c(=O)c4ccccc4n1c23.Cl.Cl` gave a T/C of 200%. The IC50 in experiment [3] amounted to 0.11 µg/mL.

Take `CN(C)CCCNc1ccc2ncn3c4ccccc4c(=O)c1c23.Cl.Cl`: the T/C in experiment [4] (100 mg/kg) is 133% and 120%. The compound further gave an IC50 in experiment [3] of 0.15 µg/mL.

The values above are taken from ChEMBL document CHEMBL1125144, “5-[(Aminoalkyl)amino]imidazo[4,5,1-de]acridin-6-ones as a novel class of antineoplastic agents. Synthesis and biological activity” (J Med Chem, 1990).
